# Test results published in ChEMBL document CHEMBL1122744, “2-Chloroethyl (methylsulfonyl)methanesulfonate and related (methylsulfonyl)methanesulfonates. Antineoplastic activity in vivo” (J Med Chem, 1984).
# Values joined by “and” are separate entries in the source; they are usually repeats but may differ in a detail not shown here. Equal entries are not always repeated.
# Tests used:
# [1] = Ratio of median survival times for non-survivors at dose 100 mg/kg in exp2; format: functional
# Outline: (§1)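 Mice were inoculated ip with 10^6 P388 leukemia cells on day 0. Groups of six (occasionally five) were dosed ip qd on days 1–5 with fresh suspensions; 30 mice served as untreated controls. Deaths were recorded daily up to day 60. T/C% compares the median survival of treated non-survivors (<60 days) with the control median. Medians used grouped data when there were no 30-day survivors, otherwise ungrouped data. t = toxic.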
# [2] = test system: Mus musculus; assay: Median survival time of the untreated control groups, in which there are no 30-day survivors at dose 150 mg/kg in exp2; format: functional
# [3] = test system: Mus musculus; assay: Mortality by day 5 expressed as number of mice died to the total treated at dose 50 mg/kg in exp1; 0/6; format: ADME, organism-based; set-up: dose 50 mg/kg; details: in vivo
# [4] = test system: Mus musculus; assay: Mortality by day 5 expressed as number of mice died to the total treated at dose 150 mg/kg in exp2; 0/6; format: ADME, organism-based; set-up: dose 150 mg/kg; details: in vivo
# [5] = Ratio of median survival times for non-survivors at dose 150 mg/kg in exp2; format: functional; outline: as §1
# [6] = test system: Mus musculus; assay: Change in weight by day 5, obtained by subtracting treated groups of animals minus control groups of animals at dose 200 mg/kg in exp1.; format: functional; details: 200 mg/kg
# Outline: (§2)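 Mice were inoculated ip with 10^6 P388 leukemia cells on day 0, when treated and control mice weighed 19–22 g. Treatment was given ip once daily on days 1–5, within about 5 min of preparing the solution or suspension. Groups of six (occasionally five) were treated, with 30 untreated inoculated mice as controls. The day-5 weight change is the mean treated change minus the mean control change.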
# [7] = test system: Mus musculus; assay: Median survival time of the untreated control groups, in which there are no 30-day survivors at dose 200 mg/kg in exp1; format: functional
# [8] = Ratio of median survival times for non-survivors at dose 200 mg/kg in exp1; t= toxic; format: ADME, organism-based; set-up: dose 200 mg/kg; details: in vivo; outline: as §1
# [9] = Ratio of median survival times for non-survivors at dose 50 mg/kg in exp1; format: functional; set-up: unit: %; outline: as §1
# [10] = test system: Mus musculus; assay: Median survival time of the untreated control groups, in which there are no 30-day survivors at dose 100 mg/kg in exp2; format: functional
# [11] = test system: Mus musculus; assay: Change in weight by day 5, obtained by subtracting treated groups of animals minus control groups of animals at dose 100 mg/kg in exp2; format: functional; outline: as §2
# [12] = test system: Mus musculus; assay: Median survival time of the untreated control groups, in which there are no 30-day survivors at dose 100 mg/kg in exp1; format: functional
# [13] = test system: Mus musculus; assay: Change in weight by day 5, obtained by subtracting treated groups of animals minus control groups of animals at dose 50 mg/kg in exp2; format: functional; outline: as §2
# [14] = Ratio of median survival times for non-survivors at dose 100 mg/kg in exp1; format: functional; set-up: unit: %; outline: as §1
# [15] = test system: Mus musculus; assay: Change in weight by day 5, obtained by subtracting treated groups of animals minus control groups of animals at dose 150 mg/kg in exp2; format: functional; outline: as §2
# [16] = test system: Mus musculus; assay: Median survival time of the treated control groups, in which there are no 30-day survivors at dose 100 mg/kg in exp1; format: functional
# [17] = test system: Mus musculus; assay: Median survival time of the treated control groups, in which there are no 30-day survivors at dose 50 mg/kg in exp1; format: functional
# [18] = test system: Mus musculus; assay: Mortality by day 5 expressed as number of mice died to the total treated at dose 200 mg/kg in exp1; 0/6; format: ADME, organism-based; set-up: dose 200 mg/kg; details: in vivo
# [19] = test system: Mus musculus; assay: Median survival time of the treated control groups, in which there are no 30-day survivors at dose 200 mg/kg in exp1; format: functional
# [20] = test system: Mus musculus; assay: Mortality by day 5 expressed as number of mice died to the total treated at dose 100 mg/kg in exp1; 0/6; format: ADME, organism-based; set-up: dose 100 mg/kg; details: in vivo
# [21] = test system: Mus musculus; assay: Median survival time of the treated control groups, in which there are no 30-day survivors at dose 100 mg/kg in exp2; format: functional
# [22] = test system: Mus musculus; assay: Change in weight by day 5, obtained by subtracting treated groups of animals minus control groups of animals at dose 50 mg/kg in exp1.; format: functional; outline: as §2
# [23] = test system: Mus musculus; assay: Median survival time of the treated control groups, in which there are no 30-day survivors at dose 150 mg/kg in exp2; format: functional
# [24] = test system: Mus musculus; assay: Mortality by day 5 expressed as number of mice died to the total treated at dose 100 mg/kg in exp2; 0/6; format: ADME, organism-based; set-up: dose 100 mg/kg; details: in vivo
# [25] = Ratio of median survival times for non-survivors at dose 50 mg/kg in exp2; format: functional; outline: as §1
# [26] = test system: Mus musculus; assay: Median survival time of the untreated control groups, in which there are no 30-day survivors at dose 50 mg/kg in exp1; format: functional
# [27] = test system: Mus musculus; assay: Median survival time of the treated control groups, in which there are no 30-day survivors at dose 50 mg/kg in exp2; format: functional
smiles,measurement,setting,value
CCOS(=O)(=O)CS(C)(=O)=O,Ratio,[1],170
same,Median survival time,[2],10.5
same,Mortality,[3],0
same,Mortality,[4],0
same,Ratio,[5],104
same,Change in weight,[6],-5 and -3.4
same,Median survival time,[7],11.2
same,Ratio,[8],Toxic
same,Ratio,[9],118
same,Median survival time,[10],10.5
same,Change in weight,[11],-4.3
same,Median survival time,[12],11.2
same,Change in weight,[13],-1.8
same,Ratio,[14],160
same,Change in weight,[15],-5.4
same,Median survival time,[16],18
same,Median survival time,[17],13.3
same,Mortality,[18],0
same,Median survival time,[19],6.9
same,Mortality,[20],0
same,Median survival time,[21],17.9
same,Change in weight,[22],-1.4
same,Median survival time,[23],11
same,Mortality,[24],0
same,Ratio,[25],133
same,Median survival time,[26],11.2
same,Median survival time,[27],14
